# Measurements: ChEMBL document CHEMBL2417357, “Synthesis and antiprotozoal activities of benzyl phenyl ether diamidine derivatives” (Eur J Med Chem, 2013)
# Active and inactive are the calls of the source. The calls are words filed in the database; no cut-off is given here.
# Tested on: Plasmodium falciparum
# Test: Antiplasmodial activity against chloroquine-resistant Plasmodium falciparum K1
# Assay type: functional, organism-based
# Details: not given
# Summary of the method: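 Chloroquine-resistant K1 strain tested in vitro. IC50 is the average of duplicate determinations.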
row,Structure (SMILES),IC50 [µM]
1,COc1cc(/C(N)=N/O)cc(OC)c1OCc1cccc(/C(N)=N/O)c1.Cl.Cl,> 11.5
2,CO/N=C(\N)c1cccc(COc2c(Br)cc(/C(N)=N/OC)cc2Br)c1.Cl.Cl,6.79
3,COc1cc(/C(N)=N/O)cc(Br)c1OCc1cccc(/C(N)=N/O)c1.Cl.Cl,> 10.4
4,CO/N=C(\N)c1cccc(COc2ccc(/C(N)=N/OC)cc2Br)c1.Cl.Cl,> 9.96
5,CO/N=C(\N)c1cccc(COc2c(I)cc(/C(N)=N/OC)cc2I)c1.Cl.Cl,> 7.1
6,CO/N=C(\N)c1cccc(COc2ccc(/C(N)=N/OC)cc2I)c1.Cl.Cl,6.3
7,Cl.Cl.N/C(=N\O)c1cccc(COc2ccc(/C(N)=N/O)cc2I)c1,7.31
8,Cl.Cl.N/C(=N\O)c1ccc(COc2ccc(/C(N)=N/O)cc2I)cc1,5.29
9,Cl.Cl.N/C(=N\O)c1cccc(COc2ccc(/C(N)=N/O)cc2Br)c1,5.8
10,COc1cc(/C(N)=N/O)cc(OC)c1OCc1ccc(/C(N)=N/O)cc1.Cl.Cl,11.1

# Tested on: L6
# Test: Cytotoxicity against rat L6 cells after 72 hrs by Alamar blue assay
# Assay type: cell-based
# Details: L6, 72 h
# Summary of the method: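 Rat L6 myoblast cells; cytotoxic IC50 taken as the average of duplicate determinations.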
row,Structure (SMILES),IC50 [µM]
1,COc1cc(/C(N)=N/O)cc(OC)c1OCc1cccc(/C(N)=N/O)c1.Cl.Cl,70.7
2,CO/N=C(\N)c1cccc(COc2c(Br)cc(/C(N)=N/OC)cc2Br)c1.Cl.Cl,54.7
3,COc1cc(/C(N)=N/O)cc(Br)c1OCc1cccc(/C(N)=N/O)c1.Cl.Cl,28.9
4,CO/N=C(\N)c1cccc(COc2ccc(/C(N)=N/OC)cc2Br)c1.Cl.Cl,99.4
5,CO/N=C(\N)c1cccc(COc2c(I)cc(/C(N)=N/OC)cc2I)c1.Cl.Cl,27.5
6,CO/N=C(\N)c1cccc(COc2ccc(/C(N)=N/OC)cc2I)c1.Cl.Cl,81
7,Cl.Cl.N/C(=N\O)c1cccc(COc2ccc(/C(N)=N/O)cc2I)c1,4.73
8,Cl.Cl.N/C(=N\O)c1ccc(COc2ccc(/C(N)=N/O)cc2I)cc1,18.1
9,Cl.Cl.N/C(=N\O)c1cccc(COc2ccc(/C(N)=N/O)cc2Br)c1,4.39
10,COc1cc(/C(N)=N/O)cc(OC)c1OCc1ccc(/C(N)=N/O)cc1.Cl.Cl,56.8

# Tested on: not listed separately
# Test: Selectivity index, ratio of IC50 for rat L6 cells to IC50 for amastigotes of Leishmania donovani
# Assay type: toxicity, cell-based
# Details: read-out: Ratio IC50
# Summary of the method: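 SI = IC50 in rat L6 myoblasts / IC50 against L. donovani MHOM/SD/62/IS-CL2D axenic amastigotes. The amastigote IC50 is the average of at least two determinations; the L6 IC50 is the average of duplicates.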
row,Structure (SMILES),selectivity ratio
1,COc1cc(/C(N)=N/O)cc(OC)c1OCc1cccc(/C(N)=N/O)c1.Cl.Cl,< 1
2,CO/N=C(\N)c1cccc(COc2c(Br)cc(/C(N)=N/OC)cc2Br)c1.Cl.Cl,< 1
3,COc1cc(/C(N)=N/O)cc(Br)c1OCc1cccc(/C(N)=N/O)c1.Cl.Cl,< 1
4,CO/N=C(\N)c1cccc(COc2ccc(/C(N)=N/OC)cc2Br)c1.Cl.Cl,17
5,CO/N=C(\N)c1cccc(COc2c(I)cc(/C(N)=N/OC)cc2I)c1.Cl.Cl,< 1
6,CO/N=C(\N)c1cccc(COc2ccc(/C(N)=N/OC)cc2I)c1.Cl.Cl,< 1
7,Cl.Cl.N/C(=N\O)c1cccc(COc2ccc(/C(N)=N/O)cc2I)c1,< 1
8,Cl.Cl.N/C(=N\O)c1ccc(COc2ccc(/C(N)=N/O)cc2I)cc1,< 1
9,Cl.Cl.N/C(=N\O)c1cccc(COc2ccc(/C(N)=N/O)cc2Br)c1,< 1
10,COc1cc(/C(N)=N/O)cc(OC)c1OCc1ccc(/C(N)=N/O)cc1.Cl.Cl,1.67

# Tested on: not listed separately
# Test: Selectivity index, ratio of IC50 for rat L6 cells to IC50 for chloroquine-resistant Plasmodium falciparum K1
# Assay type: toxicity, cell-based
# Details: read-out: Ratio IC50
# Summary of the method: (§1)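 SI = IC50 in rat L6 myoblasts / IC50 against the parasite (T. b. rhodesiense STIB900 or P. falciparum K1). Each IC50 is the average of duplicate determinations.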
row,Structure (SMILES),selectivity ratio
1,COc1cc(/C(N)=N/O)cc(OC)c1OCc1cccc(/C(N)=N/O)c1.Cl.Cl,< 6
2,CO/N=C(\N)c1cccc(COc2c(Br)cc(/C(N)=N/OC)cc2Br)c1.Cl.Cl,8
3,COc1cc(/C(N)=N/O)cc(Br)c1OCc1cccc(/C(N)=N/O)c1.Cl.Cl,< 3
4,CO/N=C(\N)c1cccc(COc2ccc(/C(N)=N/OC)cc2Br)c1.Cl.Cl,< 10
5,CO/N=C(\N)c1cccc(COc2c(I)cc(/C(N)=N/OC)cc2I)c1.Cl.Cl,< 4
6,CO/N=C(\N)c1cccc(COc2ccc(/C(N)=N/OC)cc2I)c1.Cl.Cl,13
7,Cl.Cl.N/C(=N\O)c1cccc(COc2ccc(/C(N)=N/O)cc2I)c1,< 1
8,Cl.Cl.N/C(=N\O)c1ccc(COc2ccc(/C(N)=N/O)cc2I)cc1,3
9,Cl.Cl.N/C(=N\O)c1cccc(COc2ccc(/C(N)=N/O)cc2Br)c1,< 1
10,COc1cc(/C(N)=N/O)cc(OC)c1OCc1ccc(/C(N)=N/O)cc1.Cl.Cl,5.11

# Tested on: Leishmania donovani
# Test: Antileishmanial activity against amastigotes of Leishmania donovani MHOM/SD/62/IS-CL2D
# Assay type: functional, organism-based
# Details: not given
# Summary of the method: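 Axenic amastigotes of L. donovani MHOM/SD/62/IS-CL2D; IC50 taken as the average of at least two determinations.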
row,Structure (SMILES),IC50 [µM]
1,COc1cc(/C(N)=N/O)cc(OC)c1OCc1cccc(/C(N)=N/O)c1.Cl.Cl,> 100
2,CO/N=C(\N)c1cccc(COc2c(Br)cc(/C(N)=N/OC)cc2Br)c1.Cl.Cl,> 50
3,COc1cc(/C(N)=N/O)cc(Br)c1OCc1cccc(/C(N)=N/O)c1.Cl.Cl,> 100
4,CO/N=C(\N)c1cccc(COc2ccc(/C(N)=N/OC)cc2Br)c1.Cl.Cl,5.66
5,CO/N=C(\N)c1cccc(COc2c(I)cc(/C(N)=N/OC)cc2I)c1.Cl.Cl,44.2
6,CO/N=C(\N)c1cccc(COc2ccc(/C(N)=N/OC)cc2I)c1.Cl.Cl,> 100
7,Cl.Cl.N/C(=N\O)c1cccc(COc2ccc(/C(N)=N/O)cc2I)c1,> 50
8,Cl.Cl.N/C(=N\O)c1ccc(COc2ccc(/C(N)=N/O)cc2I)cc1,> 100
9,Cl.Cl.N/C(=N\O)c1cccc(COc2ccc(/C(N)=N/O)cc2Br)c1,> 100
10,COc1cc(/C(N)=N/O)cc(OC)c1OCc1ccc(/C(N)=N/O)cc1.Cl.Cl,34.1

# Tested on: Trypanosoma brucei rhodesiense
# Test: Antitrypanosomal activity against Trypanosoma brucei rhodesiense STIB900 infected in NMRI mouse assessed as cured animal at 25 mg/kg, po administered for 4 days
# Assay type: functional, organism-based
# Design: dose 25 mg/kg
# Details: not given
# Summary of the method: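 Acute model in female NMRI mice infected with T. b. rhodesiense STIB900. Single daily doses given for four days, intraperitoneally or orally. Mice surviving 60 days post-infection without parasitaemia relapse counted as cured; result reported as cured/infected out of 4 mice per group, with mean survival in days.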
row,Structure (SMILES),Activity
1,COc1cc(/C(N)=N/O)cc(OC)c1OCc1cccc(/C(N)=N/O)c1.Cl.Cl,inactive
2,CO/N=C(\N)c1cccc(COc2c(Br)cc(/C(N)=N/OC)cc2Br)c1.Cl.Cl,inactive
3,COc1cc(/C(N)=N/O)cc(Br)c1OCc1cccc(/C(N)=N/O)c1.Cl.Cl,inactive
4,CO/N=C(\N)c1cccc(COc2ccc(/C(N)=N/OC)cc2Br)c1.Cl.Cl,Active
5,CO/N=C(\N)c1cccc(COc2c(I)cc(/C(N)=N/OC)cc2I)c1.Cl.Cl,inactive
6,CO/N=C(\N)c1cccc(COc2ccc(/C(N)=N/OC)cc2I)c1.Cl.Cl,inactive
7,Cl.Cl.N/C(=N\O)c1cccc(COc2ccc(/C(N)=N/O)cc2I)c1,inactive
8,Cl.Cl.N/C(=N\O)c1ccc(COc2ccc(/C(N)=N/O)cc2I)cc1,inactive
9,Cl.Cl.N/C(=N\O)c1cccc(COc2ccc(/C(N)=N/O)cc2Br)c1,inactive
10,COc1cc(/C(N)=N/O)cc(OC)c1OCc1ccc(/C(N)=N/O)cc1.Cl.Cl,inactive

# Tested on: not listed separately
# Test: Selectivity index, ratio of IC50 for rat L6 cells to IC50 for Trypanosoma brucei rhodesiense STIB900
# Assay type: toxicity, cell-based
# Details: read-out: Ratio IC50
# Summary of the method: as §1
row,Structure (SMILES),selectivity ratio
1,COc1cc(/C(N)=N/O)cc(OC)c1OCc1cccc(/C(N)=N/O)c1.Cl.Cl,< 1
2,CO/N=C(\N)c1cccc(COc2c(Br)cc(/C(N)=N/OC)cc2Br)c1.Cl.Cl,< 1
3,COc1cc(/C(N)=N/O)cc(Br)c1OCc1cccc(/C(N)=N/O)c1.Cl.Cl,< 1
4,CO/N=C(\N)c1cccc(COc2ccc(/C(N)=N/OC)cc2Br)c1.Cl.Cl,1
5,CO/N=C(\N)c1cccc(COc2c(I)cc(/C(N)=N/OC)cc2I)c1.Cl.Cl,1
6,CO/N=C(\N)c1cccc(COc2ccc(/C(N)=N/OC)cc2I)c1.Cl.Cl,2
7,Cl.Cl.N/C(=N\O)c1cccc(COc2ccc(/C(N)=N/O)cc2I)c1,< 1
8,Cl.Cl.N/C(=N\O)c1ccc(COc2ccc(/C(N)=N/O)cc2I)cc1,< 1
9,Cl.Cl.N/C(=N\O)c1cccc(COc2ccc(/C(N)=N/O)cc2Br)c1,< 1
10,COc1cc(/C(N)=N/O)cc(OC)c1OCc1ccc(/C(N)=N/O)cc1.Cl.Cl,< 1

# Tested on: Trypanosoma brucei rhodesiense
# Test: Antitrypanosomal activity against Trypanosoma brucei rhodesiense STIB900 infected in NMRI mouse assessed as mean survival days at 25 mg/kg, po administered for 4 days
# Assay type: functional
# Details: not given
# Summary of the method: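 Female NMRI mice, acute infection model with T. b. rhodesiense STIB900. Compound given as a single daily dose for four days, intraperitoneally or orally. Cure means survival to 60 days post-infection without parasitaemia relapse. Mean survival recorded in days.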
row,Structure (SMILES),MSD [days]
1,COc1cc(/C(N)=N/O)cc(OC)c1OCc1cccc(/C(N)=N/O)c1.Cl.Cl,16.5
2,CO/N=C(\N)c1cccc(COc2c(Br)cc(/C(N)=N/OC)cc2Br)c1.Cl.Cl,>31.5
3,COc1cc(/C(N)=N/O)cc(Br)c1OCc1cccc(/C(N)=N/O)c1.Cl.Cl,31.75
4,CO/N=C(\N)c1cccc(COc2ccc(/C(N)=N/OC)cc2Br)c1.Cl.Cl,>60
5,CO/N=C(\N)c1cccc(COc2c(I)cc(/C(N)=N/OC)cc2I)c1.Cl.Cl,19.75
6,CO/N=C(\N)c1cccc(COc2ccc(/C(N)=N/OC)cc2I)c1.Cl.Cl,22.25
7,Cl.Cl.N/C(=N\O)c1cccc(COc2ccc(/C(N)=N/O)cc2I)c1,20
8,Cl.Cl.N/C(=N\O)c1ccc(COc2ccc(/C(N)=N/O)cc2I)cc1,29.75
9,Cl.Cl.N/C(=N\O)c1cccc(COc2ccc(/C(N)=N/O)cc2Br)c1,12.75
10,COc1cc(/C(N)=N/O)cc(OC)c1OCc1ccc(/C(N)=N/O)cc1.Cl.Cl,14.5

# Tested on: Trypanosoma brucei rhodesiense
# Test: Antitrypanosomal activity against Trypanosoma brucei rhodesiense STIB900 after 72 hrs by Alamar blue assay
# Assay type: functional, organism-based
# Details: STIB900, 72 h
row,Structure (SMILES),IC50 [µM]
1,COc1cc(/C(N)=N/O)cc(OC)c1OCc1cccc(/C(N)=N/O)c1.Cl.Cl,157
2,CO/N=C(\N)c1cccc(COc2c(Br)cc(/C(N)=N/OC)cc2Br)c1.Cl.Cl,69.7
3,COc1cc(/C(N)=N/O)cc(Br)c1OCc1cccc(/C(N)=N/O)c1.Cl.Cl,87.9
4,CO/N=C(\N)c1cccc(COc2ccc(/C(N)=N/OC)cc2Br)c1.Cl.Cl,79.1
5,CO/N=C(\N)c1cccc(COc2c(I)cc(/C(N)=N/OC)cc2I)c1.Cl.Cl,26.3
6,CO/N=C(\N)c1cccc(COc2ccc(/C(N)=N/OC)cc2I)c1.Cl.Cl,34.7
7,Cl.Cl.N/C(=N\O)c1cccc(COc2ccc(/C(N)=N/O)cc2I)c1,50.2
8,Cl.Cl.N/C(=N\O)c1ccc(COc2ccc(/C(N)=N/O)cc2I)cc1,25.8
9,Cl.Cl.N/C(=N\O)c1cccc(COc2ccc(/C(N)=N/O)cc2Br)c1,14.7
10,COc1cc(/C(N)=N/O)cc(OC)c1OCc1ccc(/C(N)=N/O)cc1.Cl.Cl,161
